From ChEMBL document CHEMBL3393048, “Discovery of potent cytotoxic ortho-aryl chalcones as new scaffold targeting tubulin and mitosis with affinity-based fluorescence” (J Med Chem, 2014)
Calls of active or inactive are those of the source. The calls are words filed in the database; no cut-off is given here.

What was measured:
HepG2 = assay: Antiproliferative activity against human HepG2 cells after 48 hrs by SRB method; assay type: functional, cell-based; conditions: HepG2, 48 h
Outline: (§1)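 SRB assay. Cells in DMEM high glucose with 10% FBS were seeded at 5000/well and grown 24 h; a day-0 plate was fixed at that point. Compounds were added in triplicate for 48 h. IC50 came from nonlinear regression of dose–response curves from at least two independent experiments.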

SW480 = assay: Antiproliferative activity against human SW480 cells after 48 hrs by SRB method; assay type: functional, cell-based; conditions: SW480, 48 h; outline: as §1
[1] = Antiproliferative activity against human CNE2 cells after 48 hrs by SRB method; assay type: functional, cell-based; conditions: CNE-2, 48 h; outline: as §1
A549 [2] = assay: Antiproliferative activity against human A549 cells after 48 hrs by SRB method; assay type: functional, cell-based; conditions: A549, 48 h
Outline: as §1, with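 “h. Cells were fixed with TCA at 4 °C for 1 h, stained with 0.4% SRB, and the dye was solubilized in 10 mM Tris pH 10.4. OD was read at 515 nm with day-0 OD subtracted.” for “h.”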

MCF7 [3] = assay: Antiproliferative activity against human MCF7 cells after 48 hrs by SRB method; assay type: functional, cell-based; conditions: MCF7, 48 h; outline: as §1
A549 [4] = assay: Drug resistance index, ratio of IC50 for cis-platinum-resistant human A549 cells to IC50 for human A549 cells; assay type: functional
Outline: (§2)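 Drug resistance index = IC50 in the resistant line / IC50 in its parental line. […] Pairs: A549/CDDP vs A549, MCF-7/DOX vs MCF-7, A2780/TAX vs A2780, HCT-8/VCT vs HCT-8.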

MCF7 [5] = assay: Drug resistance index, ratio of IC50 for doxorubicin-resistant human MCF7 cells to IC50 for human MCF7 cells; assay type: functional; outline: as §2
A549 [6] = assay: Antiproliferative activity against cis-platinum-resistant human A549 cells after 48 hrs by SRB method; assay type: functional, cell-based; conditions: A549, 48 h
Outline: as §1, with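 “h. Cells were fixed with TCA at 4 °C for 1 h, stained with 0.4% SRB, and the dye was solubilized in 10 mM Tris pH 10.4. OD was read at 515 nm with day-0 OD subtracted.” for “h.”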

A549 [7] = assay: Cell cycle arrest in human A549 cells assessed as accumulation at G2/M phase at 7.81 to 250 nM after 24 hrs by Hoechst 33342 staining-based ArrayScanVTI analysis; assay type: functional
Outline: (§3)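 A549 cells were seeded at 5000/well, cultured overnight, then treated 24 h over a 7.81–250 concentration series. Cells were fixed in prewarmed paraformaldehyde 10 min, permeabilized with Triton X-100, and nuclei stained with Hoechst 33342. Imaging was by ArrayScan VTI high-content analysis. Phase percentage = cells within a gated fluorescence intensity / total cells counted.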

[8] = Antiproliferative activity against human HCT8 cells after 48 hrs by SRB method; assay type: functional, cell-based; conditions: HCT-8, 48 h; outline: as §1
A549 [9] = assay: Cell cycle arrest in human A549 cells assessed as accumulation at G2/M phase at 62.5 nM after 24 hrs by Hoechst 33342 staining-based ArrayScanVTI analysis; assay type: functional; outline: as §3
Tubulin = assay: Inhibition of tubulin polymerization (unknown origin) by DAPI staining-based fluorescence microscopy; assay type: protein-complex assay, Homo sapiens
Outline: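 Purified tubulin (99% pure; 20 μM as supplied) mixed with compound in general tubulin buffer (80 mM PIPES pH 6.9, 2.0 mM MgCl₂, 0.5 mM EGTA) with 1 mM GTP, 20% glycerol and DAPI reporter. Polymerization tracked kinetically at 37 °C as fluorescence rise (ex 360, em 450 nm). Duplicate wells per concentration. IC50 from at least two independent experiments.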

A2780 [10] = assay: Drug resistance index, ratio of IC50 for taxol-resistant human A2780 cells to IC50 for human A2780 cells; assay type: functional; outline: as §2
[11] = Antiproliferative activity against vincristine-resistant human HCT8 cells after 48 hrs by SRB method; assay type: functional, cell-based; conditions: HCT-8, 48 h
Outline: as §1, with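 “h. Cells were fixed with TCA at 4 °C for 1 h, stained with 0.4% SRB, and the dye was solubilized in 10 mM Tris pH 10.4. OD was read at 515 nm with day-0 OD subtracted.” for “h.”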

A2780 [12] = assay: Antiproliferative activity against human A2780 cells after 48 hrs by SRB method; assay type: functional, cell-based; conditions: A2780, 48 h; outline: as §1
MCF7 [13] = assay: Antiproliferative activity against doxorubicin-resistant human MCF7 cells after 48 hrs by SRB method; assay type: functional, cell-based; conditions: MCF7, 48 h; outline: as §1
A2780 [14] = assay: Antiproliferative activity against taxol-resistant human A2780 cells after 48 hrs by SRB method; assay type: functional, cell-based; conditions: A2780, 48 h; outline: as §1
[15] = Drug resistance index, ratio of IC50 for vincristine-resistant human HCT8 cells to IC50 for human HCT8 cells; assay type: functional, HCT-8; outline: as §2
Tubulin (Homo sapiens) = Tubulin (Homo sapiens) (UniProt P68371+Q9H4B7+P0DPH7+P68366+Q13509+Q71U36+P04350+Q3ZCM7+P07437+P68363+Q9BQE3+Q6PEY2+Q13885+Q9BVA1+Q9BUF5); assay: Inhibition of tubulin polymerization (unknown origin) at 20 uM by DAPI staining-based fluorescence microscopy; assay type: protein-complex assay

IC50 (HepG2) [µM]	IC50 (SW480) [µM]	IC50 (A549 [2]) [µM]	IC50 (MCF7 [3]) [µM]	SMILES	IC50 [1] [µM]	further results
12	2.2	2.2	9.1	COc1cc(C(=O)/C=C/c2ccccc2-c2ccc(F)cc2)cc(OC)c1OC	3.8	
0.29	0.33	0.93	2.7	COc1ccc(/C=C/C(=O)c2ccccc2-c2ccc(F)nc2)cc1	0.16	
> 50	> 50	> 50	> 50	COc1cc(CNC(=O)c2ccccc2-c2ccc(F)cc2)cc(OC)c1OC	> 50	
0.52	2.4	1.1	1.7	COc1ccc(OC)c(/C=C/C(=O)c2ccccc2-c2ccc(F)cc2)c1	0.75	
0.03	0.041	0.082	0.22	COc1ccc(/C=C/C(=O)c2ccccc2-c2ccc(F)cc2)cc1B(O)O	0.021	Ratio IC50 (A549 [4]): 1.1; Ratio IC50 (MCF7 [5]): 0.6; IC50 (A549 [6]): 74 nM; Activity (A549 [7]): Active; IC50 [8]: 63 nM; Activity (A549 [9]): Active; IC50 (Tubulin): 3.4 µM; Ratio IC50 (A2780 [10]): 3.6; IC50 [11]: 84 nM; IC50 (A2780 [12]): 63 nM; IC50 (MCF7 [13]): 24 nM; IC50 (A2780 [14]): 230 nM; Ratio IC50 [15]: 1.3
3.3	6.5	6.8	8.3	COc1ccc(-c2ccccc2C(=O)/C=C/c2ccc(Br)cc2)cc1OC	4.8	inhibition (Tubulin (Homo sapiens)): inactive
> 50	> 50	> 50	> 50	COc1ccc(CNC(=O)c2ccccc2-c2ccc(F)cc2)cc1OC	> 50	
0.097	0.2	0.58	0.83	COc1ccc(/C=C/C(=O)c2ccccc2-c2cccnc2)cc1	0.064	
1	1.3	1.2	2.8	COc1ccc(/C=C/C(=O)c2ccccc2-c2ccc(F)nc2)cc1OC	1.6	
6.6	8.3	7.5	7.1	COc1ccc(C(=O)/C=C/c2ccccc2-c2ccc(F)cc2)cc1OC	7.6	
				COc1cccc2c1C(=O)c1c(O)c3c(c(O)c1C2=O)C[C@@](O)(C(=O)CO)C[C@@H]3O[C@H]1C[C@H](N)[C@H](O)[C@H](C)O1 [DOXORUBICIN]		IC50 (A549 [6]): 290 nM; IC50 [11]: 3400 nM; IC50 (A2780 [14]): 1900 nM
0.23	0.17	0.19	0.48	COc1ccc(/C=C/C(=O)c2ccccc2-c2ccc(OC)c(OC)c2OC)cc1O	0.16	
2.1	5.2	4.1	3.1	COc1ccc(OC)c(/C=C/C(=O)c2ccccc2-c2ccc(OC)c(OC)c2)c1	2.4	inhibition (Tubulin (Homo sapiens)): Active
0.11	0.14	0.28	0.64	COc1ccc(/C=C/C(=O)c2ccccc2-c2cccc(F)c2)cc1	0.073	Ratio IC50 (A549 [4]): 2.1; Ratio IC50 (MCF7 [5]): 0.64; IC50 (A549 [6]): 480 nM; IC50 [8]: 200 nM; IC50 (Tubulin): 4 µM; Ratio IC50 (A2780 [10]): 5.2; IC50 [11]: 220 nM; IC50 (A2780 [12]): 160 nM; IC50 (MCF7 [13]): 84 nM; IC50 (A2780 [14]): 860 nM; Ratio IC50 [15]: 1.1
0.6	0.89	1.6	1.1	COc1ccc(/C=C/C(=O)c2ccccc2-c2ccc(OC)c(OC)c2)cc1	0.32	
4.3	6.8	8.6	7.1	COc1ccc(-c2ccccc2C(=O)/C=C/c2ccc(F)cc2)cc1OC	5.4	inhibition (Tubulin (Homo sapiens)): inactive

IC50 (HepG2) [µM]	IC50 (SW480) [µM]	IC50 (A549 [2]) [µM]	IC50 (MCF7 [3]) [µM]	SMILES	IC50 [1] [µM]	further results
17	15	17	41	COc1ccc(C(=O)/C=C/c2ccccc2-c2ccc(F)nc2)cc1OC	17	
3.1	4.2	4.6	5.4	COc1cc(C(=O)/C=C/c2ccccc2-c2ccc(F)cc2)ccc1O	4.8	
0.19	0.34	0.94	0.56	COc1ccc(C(=O)/C=C/c2ccccc2-c2ccc(F)cc2)cc1O	0.75	
> 50	> 50	> 50	> 50	COc1ccc(CNC(=O)c2ccccc2-c2ccc(F)cc2)cc1	> 50	
6.3	8.4	8.2	8.8	COc1ccc(C(=O)/C=C/c2ccccc2-c2ccc(F)cc2)cc1	9	
0.15	0.16	0.33	1.2	COc1ccc(/C=C/C(=O)c2ccccc2-c2cccc(F)c2)cc1OC	0.65	
12	23	31	23	Cc1ccc(/C=C/C(=O)c2ccccc2-c2ccc(F)cc2)o1	14	
6.2	16	12	9.5	O=C(/C=C/c1cccs1)c1ccccc1-c1ccc(F)cc1	5.9	inhibition (Tubulin (Homo sapiens)): Active
6.4	7.4	6.9	12	O=C(/C=C/c1ccccc1-c1ccc(F)nc1)c1cccc(O)c1	8.7	
1.8	1.6	3.2	2	COc1ccc(C(=O)/C=C/c2ccccc2-c2ccc(F)nc2)cc1O	2.1	
9.9	8.5	13	27	COc1cc(C(=O)/C=C/c2ccccc2-c2ccc(F)nc2)ccc1O	19	
0.095	0.57	0.44	0.24	COc1ccc(/C=C/C(=O)c2ccccc2-c2ccc(F)cc2)cc1OC	0.081	
8.2	10	> 50	13	COc1ccc(C(=O)/C=C/c2ccccc2-c2ccc(F)nc2)cc1	13	
5	5.7	7.1	5.3	COc1cccc(/C=C/C(=O)c2ccccc2-c2ccc(F)cc2)c1OC	5.2	inhibition (Tubulin (Homo sapiens)): Active
0.028	0.007			CC(=O)O[C@H]1C(=O)[C@@]2(C)[C@H]([C@H](OC(=O)c3ccccc3)[C@]3(O)C[C@H](OC(=O)[C@H](O)[C@@H](NC(=O)c4ccccc4)c4ccccc4)C(C)=C1C3(C)C)[C@]1(OC(C)=O)CO[C@@H]1C[C@@H]2O [PACLITAXEL]		IC50 [8]: 21 nM; IC50 [11]: 2600 nM
4.2	8.7	6.9	9.3	O=C(/C=C/c1ccccc1-c1ccc(F)cc1)c1cccc(O)c1	7.3	

SMILES	IC50 (HepG2) [µM]	IC50 (SW480) [µM]	IC50 (A549 [2]) [µM]	IC50 (MCF7 [3]) [µM]	IC50 [1] [µM]	further results
COc1ccc(/C=C/C(=O)c2ccccc2-c2cc(OC)c(OC)c(OC)c2)cc1O	0.19	0.3	0.29	0.68	0.79	Ratio IC50 (A549 [4]): 2; Ratio IC50 (MCF7 [5]): 0.24; IC50 (A549 [6]): 590 nM; IC50 [8]: 520 nM; IC50 (Tubulin): 2.8 µM; Ratio IC50 (A2780 [10]): 4.3; IC50 [11]: 2000 nM; IC50 (A2780 [12]): 380 nM; IC50 (MCF7 [13]): 170 nM; IC50 (A2780 [14]): 1600 nM; Ratio IC50 [15]: 4
